# Hits are enriched below; roughly 3% of the tested compounds scored in any of these assays.
# UBC13 polyUb: human UBC13 polyubiquitination inhibition | inhibition, % at 20 µM | UBC13 polyubiquitin chain formation, TR-FRET | AID 485273 | 330,000 compounds, 0.47% hits | P61088; in the data active = inhibition above about 45%, passing the limit was not always enough
# MEKK2 mut-MEK5: signal of MEK5 binding to mutant human MEKK2 PB1 domain. bead flow cytometry, Alexa488-MEK5 binding to MEKK2 mutant. percent response, % at 10 µM. 290,000 compounds, 0.35% hits; in the data active = percent response above about 24%, passing the limit was not always enough
# UCH37 inh: inhibitors of human deubiquitinating enzyme UCH37; purified proteasome/UCH37, Ub-AMC cleavage fluorescence; inhibition, % (test concentration not listed); 330,000 compounds, 0.33% hits; AID 588478;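 active = mean inhibition over replicate wells above about 20%, limit read from the data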;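 note: 0% = compound-free wells with enzyme and 100% = wells lacking proteasome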
#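 Material: Human UCH37 enzyme supplied as purified proteasome complex | Schedule: 30 min preincubation with enzyme, 25 min cleavage at room temperature | Detection: AMC fluorescence 355/460 nm | Measure: % inhibition of Ub-AMC cleavage fluorescence | Controls: Wells without proteasome as full block, compound-free enzyme plus substrate as uninhibited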
# MEKK3 PB1 HTS: modulators (inhibitors or enhancers) of MEK5 binding to human MEKK3 PB1 domain; Q99759; bead-based flow cytometry, Alexa488-MEK5 binding to MEKK3; actives lie on both sides; 0 = blocked by unlabeled MEK5, 100 = vehicle; binding response (% of control), % at 10 µM; 290,000 compounds, 1.4% hits; AID 1529;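 active = binding response more than 3 SD above or below the average of its plate-row segment, actives on both sides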;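 note: Alexa488 bead fluorescence after subtracting the streptavidin-only scavenger bead signal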
# Apaf-1 inh: human Apaf-1 inhibition | O14727 | reconstituted apoptosome caspase-3 activity, DEVD-Rh110 fluorescence | inhibition, % at 20 µM | 330,000 compounds, 0.71% hits | AID 489030; active = inhibition of at least 40% at 20 µM;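 note: plate controls were DMSO wells for no effect and DEVD-CHO caspase inhibitor wells for full effect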
# Target sequence (O14727 whole entry, looked up): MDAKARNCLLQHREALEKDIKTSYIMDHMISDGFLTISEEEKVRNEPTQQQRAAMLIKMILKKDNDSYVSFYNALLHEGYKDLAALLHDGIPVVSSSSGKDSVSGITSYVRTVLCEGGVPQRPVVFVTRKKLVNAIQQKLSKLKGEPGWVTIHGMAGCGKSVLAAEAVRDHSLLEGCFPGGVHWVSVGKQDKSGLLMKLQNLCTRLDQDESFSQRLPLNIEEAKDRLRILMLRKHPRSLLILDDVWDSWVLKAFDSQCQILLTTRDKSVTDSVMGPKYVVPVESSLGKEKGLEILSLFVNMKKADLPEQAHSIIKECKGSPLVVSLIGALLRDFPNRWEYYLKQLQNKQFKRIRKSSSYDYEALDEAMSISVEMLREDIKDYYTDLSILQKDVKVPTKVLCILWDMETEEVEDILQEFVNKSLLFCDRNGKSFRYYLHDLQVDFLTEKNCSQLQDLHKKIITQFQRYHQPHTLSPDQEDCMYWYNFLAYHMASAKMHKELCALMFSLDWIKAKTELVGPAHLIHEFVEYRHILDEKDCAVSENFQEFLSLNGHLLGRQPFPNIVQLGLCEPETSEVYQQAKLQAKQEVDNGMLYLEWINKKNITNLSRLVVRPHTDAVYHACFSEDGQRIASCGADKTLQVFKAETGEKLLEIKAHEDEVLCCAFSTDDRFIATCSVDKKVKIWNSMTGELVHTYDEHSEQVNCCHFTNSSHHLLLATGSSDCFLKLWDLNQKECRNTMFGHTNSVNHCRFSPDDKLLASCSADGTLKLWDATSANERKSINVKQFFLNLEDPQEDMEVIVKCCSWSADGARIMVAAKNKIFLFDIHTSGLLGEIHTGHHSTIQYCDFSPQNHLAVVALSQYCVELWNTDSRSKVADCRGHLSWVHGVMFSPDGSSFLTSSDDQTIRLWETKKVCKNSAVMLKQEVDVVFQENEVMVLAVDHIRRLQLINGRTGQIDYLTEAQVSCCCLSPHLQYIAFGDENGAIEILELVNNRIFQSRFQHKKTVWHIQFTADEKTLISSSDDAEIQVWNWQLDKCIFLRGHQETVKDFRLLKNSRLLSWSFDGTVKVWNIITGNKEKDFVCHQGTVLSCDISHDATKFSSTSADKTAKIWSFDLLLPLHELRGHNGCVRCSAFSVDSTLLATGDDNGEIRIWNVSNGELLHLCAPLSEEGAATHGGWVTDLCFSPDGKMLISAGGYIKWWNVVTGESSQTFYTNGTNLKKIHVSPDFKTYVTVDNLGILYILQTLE
#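 Material: reconstituted apoptosome with Apaf-1, cytochrome c, caspase-9, procaspase-3, dATP; medium: pH 7.5 Hepes buffer with CHAPS, BSA, DTT; also added: cytochrome c and DEVD-Rh110 substrate; timing: 30 min plus 50 min, RT; signal: Rh110 fluorescence intensity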
# MEKK2wt PB1 HTS: raises or lowers MEK5 binding to wildtype human MEKK2 PB1 domain; Q9Y2U5; bead flow cytometry, Alexa488-MEK5 binding to MEKK2 WT; actives lie on both sides; binding response (% of control), % at 10 µM; 290,000 compounds, 1.1% hits; in the data active = binding response below about 67% or above about 130%
# MEKK2wt confirm: raises or lowers MEK5 binding to wildtype human MEKK2, retest; bead flow cytometry, Alexa488-MEK5 binding to MEKK2 WT; actives lie on both sides; shares compounds with MEKK3 PB1 HTS; binding response (% of control), % at 10 µM; 5,900 compounds, 2.4% hits; AID 1892; in the data active = binding response below about 16% or above about 210%; inactive = in between
# MEKK2mut confirm: signal of MEK5 binding to mutant human MEKK2, retest. shares compounds with MEKK3 PB1 HTS. bead flow cytometry, Alexa488-MEK5 binding to MEKK2 mutant. percent response, % at 10 µM. 5,900 compounds, 2% hits; in the data active = percent response mostly above about 71%, no sharp cut-off; inactive = mostly below about 38%;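 note: higher means compound restores mutant binding toward wildtype level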
# MEKK3 confirm: confirmation of inhibitors of MEK5 binding to human MEKK3 | shares compounds with MEKK3 PB1 HTS | bead flow cytometry, Alexa488-MEK5 binding to MEKK3; active compounds read low | binding response (% of control), % at 10 µM | 5,900 compounds, 1.8% hits | AID 1894;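 active = binding response below 72% of control, or above a set upper limit, though filed actives all read lower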;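 note: 100% = DMSO only wells and 0% = binding blocked by excess unlabeled MEK5; lower values mean stronger disruption of MEK5 binding to MEKK3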
# Starred values were filed as active, the others as inactive; . = no result shown; ! = a repeat was not active; [ ] = remark or other dose.
SMILES,UBC13 polyUb,MEKK2 mut-MEK5,UCH37 inh,MEKK3 PB1 HTS,Apaf-1 inh,MEKK2wt PB1 HTS,MEKK2wt confirm,MEKK2mut confirm,MEKK3 confirm
COc1ccc(C)cc1NC(=O)CCN1CCN(C/C=C/c2ccccc2)CC1,12.5,4.0,2.7,109.0,7.1,117.0,.,.,.
COc1ccc(OC)c(CN2CCN(Cc3cc(OC)c(OC)c(OC)c3)CC2)c1,-1.1,1.0,3.0,102.0,-3.4,102.0,.,.,.
CCN(C(=O)COC(=O)c1cc(=O)[nH]c2ccccc12)C1CCS(=O)(=O)C1 (centres undefined),1.8,-14.0,-29.9,37.0*[inhibitor],-6.1,37.0*[inhibitor],98.0,3.0,101.0
C=CCOc1ccc(C=NNC(=O)C2CCCC2)cc1OCC,.,.,2.4,.,.,.,.,.,.
Cc1cccc(NC(=O)C2(c3cccs3)CCOCC2)c1,-3.6,-2.0,-2.4,103.0,-9.6,102.0,.,.,.
CCN(CC)c1nc2ccccc2c(N)c1-c1ccccc1,1.6,26.0*,9.9,114.0,-3.9,123.0,106.0,0.0,99.0
O=C(Cn1cnc2c(oc3ccccc32)c1=O)NCc1ccco1,-1.4,7.0,4.7,108.0,-9.4,107.0,.,.,.
Cc1ccc(N(CC2=NCCN2)c2cccc(O)c2)cc1,10.9,10.0,0.3,35.0*![inhibitor],-8.9,132.0,115.0,2.0,103.0
CCOC(=O)c1sc(N)nc1C(C)(C)C,4.5,-4.0,4.1,98.0,-1.2,95.0,.,.,.
COc1cc(O)c(C(CCN2CCCC(C)C2)c2cc(OC)c(OC)c(OC)c2)c(OC)c1 (centres undefined),8.0,1.0,4.6,94.0,0.1,95.0,.,.,.
O=c1c2sccc2nc(SCc2ccc([N+](=O)[O-])cc2)n1Cc1ccccn1,19.2,1.0,3.1,63.0*[inhibitor],-6.4,96.0,100.0,-1.0,104.0
O=C(CN1CCN(c2ccccc2)CC1)NCc1ccc(F)cc1,0.3,0.0,1.0,100.0,-0.7,102.0,.,.,.
N=c1c2c(ncn1Cc1ccco1)Oc1c(ccc3ccccc13)C2c1ccccc1 (centres undefined),36.8,3.0,4.3,104.0,20.1,133.0,.,.,.
CCN(CC)c1nc(OCCNC(=O)Nc2ccccc2)nc(N(CC)CC)n1,6.2,24.0*,4.5,111.0,-51.8,118.0,95.0,-9.0,96.0
CCN(CC)c1ccc2cc(-c3nc(-c4ccc(OC)cc4)cs3)c(=O)oc2c1,-63.1,289.0*,2.4,183.0*,-0.5,232.0*,52.0,-44.0,60.0*
Cc1cccc(Nc2nc(NCc3ccco3)c3ccccc3n2)c1,.,14.0,-92.2,106.0,.,145.0*,191.0,57.0,106.0
CCOc1ccc(NC(=O)C(C)Oc2ccc(C#N)cc2)cc1S(=O)(=O)N1CCCC1 (centres undefined),-4.4,.,2.5,.,9.6,.,.,.,.
O=C(Nc1ccccc1)Nc1cccc2ccccc12,20.0,-11.0,-0.6,71.0,-19.5,73.0,.,.,.
COc1ccc(C=NN=C2CC3CCC2(C)C3(C)C)cc1O (centres undefined),.,.,-0.1,.,.,.,.,.,.
C/C=C(\C)C(=O)NCCN1C2=NC[C@H](Cc3ccccc3)N2C[C@@H]1Cc1ccc(OC)cc1,21.9,16.0,-3.5,109.0,39.0,153.0*,102.0,-2.0,103.0
NC1=NC[C@@H](Cc2ccc(O)cc2)N1CCc1cccc2ccccc12,42.6,6.0,1.5,99.0,7.7,111.0,.,.,.
CCOc1nc(-c2ccccc2)ccc1-c1noc(COC)n1,13.1,-1.0,-7.1,100.0,20.6,102.0,.,.,.
OC(COc1ccc(CNCCc2ccccc2F)cc1)CN1CCCCC1 (centres undefined),6.7,58.0*,-1.4,102.0,14.1,168.0*,140.0,15.0,109.0
Cc1ccc(Nc2nnc(SCC(=O)c3ccc(Br)s3)s2)c(C)c1,-12.2,2.0,1.8,72.0*[inhibitor],17.2,94.0,97.0,-8.0,99.0
CC1CCN(C(=O)NC(=O)c2ccccc2)CC1,6.6,-4.0,4.6,96.0,-3.5,96.0,.,.,.
SMILES,UBC13 polyUb,MEKK2 mut-MEK5,UCH37 inh,MEKK3 PB1 HTS,Apaf-1 inh,MEKK2wt PB1 HTS,MEKK2wt confirm,MEKK2mut confirm,MEKK3 confirm
CCCNC(=O)c1ccc2c(=O)c(O)c(-c3ccc(C)cc3)[nH]c2c1,-0.6,2.0,-45.4,97.0,-6.9,99.0,.,.,.
Cc1cc(-c2ccccc2)nc(NN=Cc2ccc([N+](=O)[O-])cc2)n1,.,.,3.4,.,.,.,.,.,.
Cc1ccc2c3c(cccc13)-c1ccccc1C2=O,30.5,-5.0,-21.1,87.0,21.3,59.0,.,.,.
CC(C)(C)C(=O)OCc1nc(-c2ccc(F)cc2)cs1,-2.2,-24.0,4.0,54.0,9.6,44.0*[inhibitor],94.0,-11.0,95.0
N=c1oc2ccc3ccccc3c2cc1-c1nc(-c2ccccc2)cs1,.,-1.0,-61.4,146.0*,.,96.0,94.0,-6.0,94.0
Cc1ccc(C(=O)COC(=O)c2cc(C)no2)c(C)c1,-1.6,.,3.0,.,9.1,.,.,.,.
COc1ccc(CC(=O)Nc2cc(C)ccn2)cc1,-6.5,-15.0,-1.8,42.0*[inhibitor],-13.6,56.0,89.0,1.0,94.0
COc1ccc(-c2cc(C(F)(F)F)n3nc(C(=O)NCc4ccco4)c(Cl)c3n2)cc1,-0.6,2.0,-26.1,107.0,15.9,30.0*[inhibitor],111.0,14.0,109.0
N#Cc1nc(-c2cccs2)oc1NCCN1CCOCC1,7.9,.,-357.9,.,-3.2,.,.,.,.
COc1ccc(-c2nsc(SCC(=O)NCC3CCCO3)n2)cc1 (centres undefined),9.7,-3.0,-0.2,73.0*[inhibitor],-10.9,81.0,100.0,1.0,101.0
CC12CCCC[C@@H]1CCC1C2CCC2(C)C1CC[C@@]2(O)CNCCO (some centres undefined),38.6,25.0*,3.1,106.0,18.4,136.0*,107.0,10.0,87.0
O=C(CC1Nc2ccccc2NC1=O)c1ccccc1 (centres undefined),-26.5,21.0,.,100.0,10.3,104.0,.,.,.
COc1ccc(N2CCN(C(=O)c3cc4c(s3)-c3ccccc3S(=O)(=O)C4)CC2)cc1,4.6,-19.0,2.9,82.0,-11.0,-10.0*[inhibitor],101.0,5.0,104.0

# Source: PubChem BioAssay
